Reference: ChEMBL document CHEMBL4428045, “Antioxidant properties of thio-caffeine derivatives: Identification of the newly synthesized 8-[(pyrrolidin-1-ylcarbonothioyl)sulfanyl]caffeine as antioxidant and highly potent cytoprotective agent” (Bioorg Med Chem Lett, 2016)
Activity calls are given as the source filed them. The calls are words filed in the database; no cut-off is given here.

Key:
Erythrocyte [1] = assay: Hemolytic activity in human erythrocytes assessed as change in cell shape by measuring discocytes level at 0.1 mg/ml incubated for 60 mins by […]; assay type: ADME, cell-based; settings: 1 h
[2] = Antioxidant activity assessed as ferric ion reducing activity using Fe3+(CN-)6 at 0.1 mg/ml incubated for 20 mins by spectrophotometric analysis relative to trolox; assay type: functional; parameters: scale not given: the % may be the effect or the level left
[3] = Antioxidant activity assessed as DPPH radical scavenging activity incubated for 30 mins in dark by spectrophotometric analysis; assay type: functional
[4] = Antioxidant activity assessed as ferric ion reducing activity using Fe3+(CN-)6 incubated for 20 mins by spectrophotometric analysis; assay type: functional
Erythrocyte [5] = assay: Cytoprotection against AAPH-induced haemolysis in human erythrocytes at 0.01 to 1 mg/l pre-incubated for 20 mins before 60 mM AAPH addition for 4 hrs by spectrophotometric analysis; assay type: functional; settings: in the assay text read “0.025 to 0.1 mg/ml” for “0.01 to 1 mg/l”
Method in brief: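 Human erythrocytes (RBCs) pre-incubated 20 min with compound or the standards Trolox and BHT, then challenged with 60 mM AAPH to induce free-radical haemolysis. Data are means SD (n = 4), with significance set at p < 0.05.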

[6] = Antioxidant activity assessed as DPPH radical scavenging activity at 0.1 mg/ml incubated for 30 mins in dark by spectrophotometric analysis relative to trolox; assay type: functional
[7] = Metal chelating activity of the compound assessed as inhibition of Fe2+-ferrozine complex formation incubated for 10 mins by spectrophotometric analysis; assay type: functional
[8] = Antioxidant activity assessed as ferric ion reducing activity using Fe3+(CN-)6 at 0.1 mg/ml incubated for 20 mins by spectrophotometric analysis relative to BHT; assay type: functional
[9] = Induction of hemolysis in human erythrocytes assessed as effect on osmotic resistance at 0.1 mg/ml incubated for 60 mins by erythrocyte osmotic fragility assay; assay type: cell-based; settings: 1 h
Method in brief: (§1)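 After 60 min of compound treatment, RBC osmotic resistance was expressed as %NaCl and compared with untreated control cells (p < 0.05).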

[10] = Hemolytic activity in human erythrocytes at 0.1 mg/ml incubated for 60 mins by spectrophotometric analysis; assay type: ADME, cell-based, Erythrocyte; settings: read-out: Activity
Method in brief: (§2)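 RBCs were incubated with compound for 60 min. Haemolysis below 5% was taken as not significant.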

[11] = Antioxidant activity assessed as ferric ion reducing activity using Fe3+(CN-)6 at 0.025 to 0.1 mg/ml incubated for 20 mins by spectrophotometric analysis relative to BHT; assay type: functional
[12] = Antioxidant activity assessed as DPPH radical scavenging activity at 0.1 mg/ml incubated for 30 mins in dark by spectrophotometric analysis relative to BHT; assay type: functional
[13] = Antioxidant activity assessed as ferric ion reducing activity using Fe3+(CN-)6 at 0.025 to 0.1 mg/ml incubated for 20 mins by spectrophotometric analysis relative to trolox; assay type: functional; parameters: scale not given: the % may be the effect or the level left
[14] = Antioxidant activity assessed as DPPH radical scavenging activity at 0.025 to 0.1 mg/ml incubated for 30 mins in dark by spectrophotometric analysis; assay type: functional
[15] = Hemolytic activity in human erythrocytes at 0.05 mg/ml incubated for 60 mins by spectrophotometric analysis; assay type: ADME, cell-based, Erythrocyte; settings: read-out: Activity; method in brief: as §2
[16] = Induction of hemolysis in human erythrocytes assessed as reduction in osmotic resistance at 0.1 mg/ml incubated for 60 mins by erythrocyte osmotic fragility assay relative to NaCl (reference value: 0.451%); assay type: cell-based; parameters: scale not given: the % may be the effect or the level left; settings: 1 h; method in brief: as §1
[17] = Induction of hemolysis in human erythrocytes assessed as change in RBC shape by measuring echinocytes and spherocytes level at 0.1 mg/ml preincubated for 60 mins followed by AAPH induction measured after 4 hrs by […]; assay type: cell-based
Erythrocyte [18] = assay: Hemolytic activity in human erythrocytes assessed as echinocytes/spherocytes formation incubated for 60 mins by microscopic analysis; assay type: ADME, cell-based; settings: 1 h
Method in brief: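 RBCs were incubated with compound for 60 min, and cell morphology was then assessed by optical microscopy for echinocytes, spherocytes and RBC ghosts.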

[19] = Hemolytic activity in human erythrocytes at 0.025 mg/ml incubated for 60 mins by spectrophotometric analysis; assay type: ADME, cell-based, Erythrocyte; settings: read-out: Activity; method in brief: as §2

Structure (SMILES)	Activity (Erythrocyte [1])	Activity (Erythrocyte [5])	Activity [7]	Activity [9]	hemolysis at 1 h, 0.1 mg/ml [10] [%]	Activity [14] [%]	also measured
Cn1c(=O)c2c(nc(SC(=S)N3CCCC3)n2C)n(C)c1=O	Non-Toxic	Active	inactive	Non-Toxic	0 to 5		Activity [2]: 65%; Activity [3]: Dose-dependent effect; Activity [4]: Dose-dependent effect; Activity [6]: 67%; Activity [8]: Active
CC(C)Sc1nc2c(c(=O)n(C)c(=O)n2C)n1C	Non-Toxic	10%	inactive	Non-Toxic	0 to 5		Activity [11]: Active; Activity [12]: Active; Activity [6]: 34%; Activity [13]: 38%
Cc1cc(C(C)(C)C)c(O)c(C(C)(C)C)c1							Activity [4]: Active; Activity [6]: Active
Cc1c(C)c2c(c(C)c1O)CCC(C)(C(=O)O)O2 (centres undefined)		Active					
Cn1c(=O)c2c(nc(SC(C)(C)C)n2C)n(C)c1=O	Non-Toxic	inactive	inactive	Non-Toxic	0 to 5	< 10	
Cn1c(=O)c2c(nc(Sc3ccccc3)n2C)n(C)c1=O		inactive	inactive	Toxic	57.2	< 10	hemolysis at 1 h, 0.05 mg/ml [15]: 26.9%; Activity [16]: 0.488%; Activity [17]: Toxic; Activity (Erythrocyte [18]): Toxic; hemolysis at 1 h, 0.025 mg/ml [19]: < 5%
CCCSc1nc2c(c(=O)n(C)c(=O)n2C)n1C	Non-Toxic	inactive	inactive	Non-Toxic	0 to 5	< 10	
CSc1nc2c(c(=O)n(C)c(=O)n2C)n1C	Non-Toxic	10%	inactive	Non-Toxic	0 to 5	< 10	
CCSc1nc2c(c(=O)n(C)c(=O)n2C)n1C	Non-Toxic	10%	inactive	Non-Toxic	0 to 5	< 10	
Cn1c(=S)c2c(ncn2C)n(C)c1=S	Non-Toxic	Active	inactive	Non-Toxic	0 to 5	< 10	
Cn1c(=S)c2c(ncn2C)n(C)c1=O	Non-Toxic	Active	inactive	Non-Toxic	0 to 5	< 10	
Cn1c(=O)c2c(ncn2C)n(C)c1=O [CAFFEINE]	Non-Toxic	10%	inactive	Non-Toxic	0 to 5	< 10	
